Measured values: ChEMBL document CHEMBL1147039, “Disrupting antibiotic resistance propagation by inhibiting the conjugative DNA relaxase” (Proc Natl Acad Sci U S A, 2007)
Active and inactive are the calls of the source. No cut-off for these calls is given here.

B1: Type IV secretion-like conjugative transfer relaxase protein TraI (Escherichia coli (strain SMS-3-5 / SECEC)), B1LRJ1 Y16F (protein)
chain: MMSIAQVRSAGSAGNFYTDKDNYYVLGSMGERWAGRGAEQLGLQGSVDKDVFTRLLEGRLPDGADLSRMQDGSNKHRPGYDLTFSAPKSVSMMAMLGGDKRLIDAHNQAVDFAVRQVEALASTRVMTDGQSETVLTGNLVMALFNHDTSRDQEPQLHTHAVVANVTQHNGEWKTLSSDKVGKTGFIENVYANQIAFGRLYREKLKEQVEALGYETEVVGKHGMWEMPGVPVEAFSGRSQTIREAVGEDASLKSRDVAALDTRKSKQHVDPEIKMTEWMQTLKETGFDIRAYRDAAEQRAYTRTQTPGPASQDGPDVQQAVTQAIAGLSERKVQFTYTDVLARTVGILPPEAGVIERARAGIDEAISREQLIPLDREKGLFTSGIHVLDELSVRALSRDIMKQNRVTVHPEKSVPRTAGYSDAVSVLAQDRPSLAIVSGQGGAAGQRERVAELVMMAREQGREVQIIAADRRSQMNLKQDERLSGELITGRRQLLEGMAFTPGSTVIVDQGEKLSLKETLTLLDGAARHNVQVLITDSGQRTGTGSALMAMKDAGVNTYRWQGGEQRPATIISEPDRNVRYARLAGDFAASVKAGEESVAQVSGVREQAILTQAIRSELKTQGVLGHQEVTMTALSPVWLDSRSRYLRDMYRPGMVMEQWNPETRSHDRYVIDRVTAQSHSLTLRDAQGETQVVRISSLDSSWSLFRPEKMPVADGERLRVTGKIPGLRVSGGDRLQVASVSEDAMTVVVPGRAEPASLPVADSPFTALKLENGWVETPGHSVSDSAKVFAAVTQMAMDNATLNGLARSGRDVRLYSSLDETRTAEKLARHPSFTVVSEQIKAHAGETSLETSISLQKAGLHTPAQQAIHLALPVLESKKLAFSMVDLLTEAKSFAAEGTGFTELGGEINAQIKRGDLLYVDVAKGYGTGLLVSRASYEAEKSILRHILEGKEAVTPLMERVPGELMEKLTSGQRAATRMILETSDRFTVVQGYAGVGKTTQFRAVMSAVNMLPESMRPRVVGLGPTHRAVGEMRSAGVDAQTLASFLHDTQLQQRSGETPDFSNTLFLLDESSMVGNTDMARAYALIAAGGGRAVASGDTDQLQAIAPGQPFRLQQTRSAADVAIMKEIVRQTPELREAVYNLINRDVERALSGLERVKPSQVPRLEGAWAPEHSVMEFSHSQEAKLAEAQQKAMLKGEAFPDVPMTLYEAIVRDYTGRTPEAREQTLIVTHLNEDRRVLNSMIHDAREKAGELGKEQVMVPVLNTANIRDGELRRLSTWETHRDALVLVDNVYHRIAGISKDDGLITLEDAEGNTRLISPREAVAEGVTLYTPDTIRVGTGDRMRFTKSDRERGYVANSVWTVTAVSGDSVTLSDGQQTRVIRPGQERAEQHIDLAYAITAHGAQGASETFAIALEGTEGNRKQMAGFESAYVALSRMKQHVQVYTDNRQGWTDAINNAVQKGTAHDVFEPKPDREVMNAERLFSTARELRDVAAGRAVLRQAGLAGGDSPARFIAPGRKYPQPYVALPAFDRNGKSAGIWLNPLTTDDGNGLRGFSGEGRVKGSGDAQFVALQGSRNGESLLADNMQEGVRIARDNPDSGVVVRIAGEGRPWNPGAITGGRVWGDIPDNSVQPGAGNGEPVTAEVLAQRQAEEAIRRETERRADEIVRKMAENKPDLPDGKTEQAVREIAGQERDRAAITEREAALPESVLRESQREREAVREVARENLLQERLQQMERDMVRDLQKEKTLGGD

How the values were obtained:
[1] = system: Type IV secretion-like conjugative transfer relaxase protein TraI (Escherichia coli (strain SMS-3-5 / SECEC)), B1LRJ1 [Y16F]; assay: (§1) Inhibition of Escherichia coli F plasmid TraI relaxase Y16F mutant assessed as oriT ssDNA cleavage at 200 nM
Escherichia coli [2] = assay: Inhibition of conjugate DNA transfer between tetracycline-resistant F plasmid positive Escherichia coli JS10 to streptomycin-resistant F plasmid deficient Escherichia coli JS4; assay type: functional, organism-based
In short: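 F+ donor and F− recipient E. coli were mixed 1:9 in dilute liquid medium with increasing inhibitor concentrations for 100 min. Inhibitor was removed before transconjugants were selected with antibiotics. Transconjugants were counted as colonies on agar, or by oxygen-biosensor fluorescence in antibiotic medium. EC50 for DNA transfer was derived from the counts.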

Escherichia coli [3] = assay: Cytotoxicity against tetracycline-resistant F plasmid positive Escherichia coli JS10; assay type: functional, organism-based
In short: (§2)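 Donor and recipient strains were kept separate and exposed to inhibitor for 100 min. Inhibitor was added at the start and removed before selection. Surviving cells were counted on antibiotic-selective agar plates, or in antibiotic-containing medium by an oxygen-quenched fluorophore gel assay in which fluorescence is proportional to live cells. EC50 was determined from cell counts.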

Escherichia coli [4] = assay: Selectivity ratio, ratio of EC50 for Escherichia coli JS4 to EC50 for Escherichia coli JS10; assay type: functional
In short: (§3)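 Each ratio divides one EC50 by another. The EC50s come from 100-min inhibitor exposures: separate donor and recipient survival assays, and a 1:9 donor:recipient liquid mating assay. Viable or transconjugant cells were counted on selective agar or by oxygen-quenched fluorescence in antibiotic medium.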

Escherichia coli [5] = assay: Selectivity ratio, ratio of EC50 for inhibition of conjugate DNA transfer between Escherichia coli JS10 and Escherichia coli JS4 to EC50 for Escherichia coli JS10; assay type: functional; in short: as §3
Escherichia coli [6] = assay: Selectivity ratio, ratio of EC50 for Escherichia coli JS10 to ratio of EC50 for inhibition of conjugate DNA transfer between Escherichia coli JS10 and Escherichia coli JS4; assay type: functional; in short: as §3
Escherichia coli [7] = assay: Selectivity ratio, ratio of EC50 for Escherichia coli JS4 to ratio of EC50 for inhibition of conjugate DNA transfer between Escherichia coli JS10 and Escherichia coli JS4; assay type: functional; in short: as §3
[8] = system: Type IV secretion-like conjugative transfer relaxase protein TraI (Escherichia coli (strain SMS-3-5 / SECEC)), B1LRJ1 [Y16F]; assay: as §1; remark: listed apart in the source
[9] = target: T1, Type IV secretion-like conjugative transfer relaxase protein TraI (Escherichia coli (strain SMS-3-5 / SECEC), UniProt B1LRJ1, Y16F); assay: Inhibition of Escherichia coli F plasmid TraI relaxase Y16F mutant assessed as oriT ssDNA cleavage by competitive inhibition assay
In short: (§4)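 Truncated F plasmid TraI (residues 1–300, Y16F) was expressed in E. coli at 30°C as an intein–chitin-binding-domain fusion, purified on chitin resin and released by DTT cleavage. Biotinylated oriT ssDNA was either fluorescein end-labelled or hybridised after the reaction to an end-labelled probe. Reactions ran at 37°C, were stopped with SDS/EDTA at 80°C, and were read on streptavidin-coated plates.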

Escherichia coli [10] = assay: Cytotoxicity against streptomycin-resistant F plasmid deficient Escherichia coli JS4; assay type: functional, organism-based; in short: as §2
[11] = target: T1, Type IV secretion-like conjugative transfer relaxase protein TraI; assay: Inhibition of Escherichia coli F plasmid TraI relaxase Y16F mutant assessed as oriT ssDNA cleavage by uncompetitive inhibition assay; in short: as §4
[12] = substrate: O=P(O)(O)NP(=O)(O)O; assay: Activity of Escherichia coli F plasmid TraI relaxase Y16F mutant assessed as oriT ssDNA cleavage; in short: as §4

| Molecule | Activity [1] | EC50 (Escherichia coli [2]) [µM] | EC50 (Escherichia coli [3]) [µM] | Ratio EC50 (Escherichia coli [4]) | Ratio EC50 (Escherichia coli [5]) | Ratio EC50 (Escherichia coli [6]) | Ratio EC50 (Escherichia coli [7]) | Activity [8] | Ki [9] [µM] | EC50 (Escherichia coli [10]) [µM] | Ki [11] [µM] | Km [12] [µM] | Vmax [12] [nM/s] |
| --- | --- | --- | --- | --- | --- | --- | --- | --- | --- | --- | --- | --- | --- |
| COP(=O)(OC)c1ccccc1P(=O)(OC)OC | inactive | 14 | 0.068 | 1500000 | 210 | 0.0048 | 7100 |  |  |  |  |  |  |
| CC1(C)S[C@@H]2[C@H](NC(=O)[C@H](N)c3ccccc3)C(=O)N2[C@H]1C(=O)O | inactive |  |  |  |  |  |  |  |  |  |  |  |  |
| NCCCCCC(O)(P(=O)(O)O)P(=O)(O)O | inactive |  |  |  |  |  |  | inactive |  |  |  |  |  |
| O=C(O)CN(CP(=O)(O)O)CP(=O)(O)O | inactive |  |  |  |  |  |  |  |  |  |  |  |  |
| O=P(O)(O)CCCCP(=O)(O)O | inactive |  |  |  |  |  |  |  |  |  |  |  |  |
| O=P(O)(O)CN(CP(=O)(O)O)CP(=O)(O)O | inactive |  |  |  |  |  |  |  |  |  |  |  |  |
| O=P(O)(O)C(Cl)(Cl)P(=O)(O)O [CLODRONIC ACID] | inactive | 0.11 | 9 | 330 | 0.013 | 78 | 26000 | Active | 0.003 | 3000 |  |  |  |
| CC(O)(P(=O)(O)O)P(=O)(O)O [ETIDRONIC ACID] | inactive | 0.33 | 10 | 38 | 0.034 | 30 | 1100 | Active | 0.003 | 370 |  |  |  |
| O=P(O)(O)NP(=O)(O)O [IMIDODIPHOSPHATE] | inactive | 10 | 0.43 | 1400 |  | 0.014 | 20 |  | 0.002 | 620 | 0.0027 |  |  |
| O=P(O)(O)CNCP(=O)(O)O [IMINOBIS(METHYLPHOSPHONIC ACID)] | inactive | 0.58 | 0.016 | 330000 | 36 | 0.028 | 9000 |  |  | 5000 |  |  |  |
| O=P(O)(O)CP(=O)(O)O [MEDRONIC ACID] | inactive | 0.35 | 0.51 | 1700 | 0.68 | 1.5 | 20 |  | 0.003 | 870 |  |  |  |
| NCCC(O)(P(=O)(O)O)P(=O)(O)O [PAMIDRONIC ACID] | inactive | > 10000 | > 10000 |  |  |  |  | inactive |  | > 10000 |  |  |  |
| B1 |  |  |  |  |  |  |  |  |  |  |  | 0.294 | 0.51 |
